Data taken from ChEMBL document CHEMBL1799968, “Dimethyl-diphenyl-propanamide derivatives as nonsteroidal dissociated glucocorticoid receptor agonists” (J Med Chem, 2010).

Key:
[1] = Selectivity ratio of Ki of GRapha to Ki of progesterone receptor
[2] = molecular target: T1, Estrogen receptor (Homo sapiens, UniProt P03372); experiment: Binding affinity to ERalpha by fluorescence polarization assay
T1 sequence (P03372 whole entry): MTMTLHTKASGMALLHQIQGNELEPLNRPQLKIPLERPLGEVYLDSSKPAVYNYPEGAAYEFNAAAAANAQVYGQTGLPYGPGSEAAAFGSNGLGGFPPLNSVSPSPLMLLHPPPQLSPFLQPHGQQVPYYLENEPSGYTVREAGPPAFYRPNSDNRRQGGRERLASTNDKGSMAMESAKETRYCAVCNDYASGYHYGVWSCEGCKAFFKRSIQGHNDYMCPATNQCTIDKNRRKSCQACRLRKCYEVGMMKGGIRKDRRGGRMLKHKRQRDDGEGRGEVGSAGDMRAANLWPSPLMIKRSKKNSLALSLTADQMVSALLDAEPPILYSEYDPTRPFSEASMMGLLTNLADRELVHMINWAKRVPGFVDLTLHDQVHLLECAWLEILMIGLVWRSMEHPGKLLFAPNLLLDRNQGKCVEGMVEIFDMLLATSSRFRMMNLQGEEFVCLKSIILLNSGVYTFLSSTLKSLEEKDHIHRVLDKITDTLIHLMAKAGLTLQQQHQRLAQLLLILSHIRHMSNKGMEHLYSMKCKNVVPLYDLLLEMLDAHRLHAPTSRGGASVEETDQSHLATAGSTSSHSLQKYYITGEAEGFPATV
Outline: (§1)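 Fluorescence polarization competition of test compound against a fluorescently labelled ligand for binding to full-length receptor or its ligand-binding domain.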

[3] = molecular target: T2, Glucocorticoid receptor (Homo sapiens) (UniProt P04150); experiment: Transactivation activity at glucocorticoid receptor in human 13D3/Huh7 cells assessed as induction of tyrosine aminotransferase activity after 24 hrs relative to Dexamethasone; assay type: cell-based; conditions: Huh-7
T2 sequence (whole entry): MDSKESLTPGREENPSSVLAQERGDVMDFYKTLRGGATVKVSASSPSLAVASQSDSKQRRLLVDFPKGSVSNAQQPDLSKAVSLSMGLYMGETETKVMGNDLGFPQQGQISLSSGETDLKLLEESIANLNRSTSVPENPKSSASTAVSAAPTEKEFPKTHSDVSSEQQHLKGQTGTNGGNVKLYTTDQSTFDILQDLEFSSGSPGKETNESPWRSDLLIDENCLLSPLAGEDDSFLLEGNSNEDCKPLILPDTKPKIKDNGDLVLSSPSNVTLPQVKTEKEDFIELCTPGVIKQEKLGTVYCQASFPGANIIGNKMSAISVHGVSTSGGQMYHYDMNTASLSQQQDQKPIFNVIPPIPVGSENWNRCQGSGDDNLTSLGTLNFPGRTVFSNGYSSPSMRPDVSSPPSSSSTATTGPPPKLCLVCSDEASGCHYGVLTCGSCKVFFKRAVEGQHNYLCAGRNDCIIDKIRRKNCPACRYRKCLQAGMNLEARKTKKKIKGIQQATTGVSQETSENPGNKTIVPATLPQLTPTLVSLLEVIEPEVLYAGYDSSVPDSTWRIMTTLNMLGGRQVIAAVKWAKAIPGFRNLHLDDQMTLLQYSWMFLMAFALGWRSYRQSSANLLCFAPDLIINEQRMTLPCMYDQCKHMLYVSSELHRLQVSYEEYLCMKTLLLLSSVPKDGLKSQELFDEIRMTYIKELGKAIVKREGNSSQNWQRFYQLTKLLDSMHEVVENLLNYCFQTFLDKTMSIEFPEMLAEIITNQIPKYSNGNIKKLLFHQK
Outline: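 Human 13D3/Huh7 hepatoma cells, 20 K/well, were incubated overnight at 37 °C/5% CO2. They were then treated overnight with compounds in assay medium containing 20 μM forskolin. The reaction was stopped with KOH and A340 read. Results are % activation, with EC50 derived.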

[4] = molecular target: T3, Androgen receptor (Homo sapiens, UniProt P10275); experiment: Binding affinity to androgen receptor by fluorescence polarization assay; outline: as §1
T3 sequence (P10275 whole entry): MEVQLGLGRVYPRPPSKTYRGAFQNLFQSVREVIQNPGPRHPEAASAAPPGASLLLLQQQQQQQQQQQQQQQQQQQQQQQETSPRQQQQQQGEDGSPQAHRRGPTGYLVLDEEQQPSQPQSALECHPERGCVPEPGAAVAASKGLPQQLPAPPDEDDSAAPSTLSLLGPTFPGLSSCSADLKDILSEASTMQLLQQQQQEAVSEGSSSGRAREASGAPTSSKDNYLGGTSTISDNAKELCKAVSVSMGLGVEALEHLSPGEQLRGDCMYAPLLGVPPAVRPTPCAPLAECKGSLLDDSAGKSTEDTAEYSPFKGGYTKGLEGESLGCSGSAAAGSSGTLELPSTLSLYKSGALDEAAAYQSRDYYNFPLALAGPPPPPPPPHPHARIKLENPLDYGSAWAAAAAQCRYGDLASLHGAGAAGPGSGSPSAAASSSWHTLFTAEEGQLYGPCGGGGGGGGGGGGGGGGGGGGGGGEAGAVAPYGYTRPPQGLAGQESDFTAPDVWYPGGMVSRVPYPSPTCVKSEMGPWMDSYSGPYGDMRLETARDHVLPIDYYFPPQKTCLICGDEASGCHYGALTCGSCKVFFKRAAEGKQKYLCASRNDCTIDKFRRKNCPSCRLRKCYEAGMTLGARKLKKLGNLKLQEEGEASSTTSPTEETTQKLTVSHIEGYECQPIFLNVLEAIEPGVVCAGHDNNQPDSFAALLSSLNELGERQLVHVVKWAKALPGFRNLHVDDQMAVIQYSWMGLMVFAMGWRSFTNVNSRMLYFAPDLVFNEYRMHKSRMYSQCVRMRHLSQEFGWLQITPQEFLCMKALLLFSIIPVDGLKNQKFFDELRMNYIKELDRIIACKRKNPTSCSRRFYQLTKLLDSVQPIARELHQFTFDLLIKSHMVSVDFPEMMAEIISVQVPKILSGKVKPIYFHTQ

[5] = molecular target: T4, Glucocorticoid receptor (Homo sapiens, UniProt P04150); experiment: Displacement of GS-red from GRapha by fluorescence polarization assay
T4 sequence (P04150 whole entry): T2 sequence (whole entry)

[6] = molecular target: T2, Glucocorticoid receptor (Homo sapiens); experiment: Transactivation activity of glucocorticoid receptor ligand binding domain expressed in human NP-1 Hela cells co-expressing GAL4 DNA binding domain by luciferase reporter gene assay relative to Dexamethasone; assay type: cell-based
Outline: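 HeLa NP-1 cells stably carrying a GAL4 DBD–human GR LBD chimera with a GAL4 luciferase reporter. Agonist activity was read as increased luciferase activity.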

[7] = Selectivity ratio of Ki of GRapha to Ki of androgen receptor
[8] = molecular target: T2, Glucocorticoid receptor (Homo sapiens); experiment: Transrepression activity of glucocorticoid receptor in human A549 cells expressing AP-1 assessed as inhibition of PMA-induced AP-1 activity by luciferase reporter gene assay relative to Dexamethasone; assay type: cell-based
Outline: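 Human A549 lung epithelial cells stably transfected with a 5×AP-1 response element luciferase reporter. AP-1 was induced with PMA (15 ng/mL), and inhibition was read as decreased luciferase.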

[9] = molecular target: T2, Glucocorticoid receptor (Homo sapiens); experiment: Transrepression activity of glucocorticoid receptor in human A549 cells assessed as inhibition of IL1beta-stimulated NFkappaB-dependent E-selectin transcription by luciferase reporter gene assay relative to Dexamethasone; assay type: cell-based

Structure (SMILES) | Ratio Ki [1] | Ki [2] [nM] | Efficacy [3] [%] | Ki [4] [nM] | Ki [5] [nM] | Efficacy [6] [%] | Ratio Ki [7] | Efficacy [8] [%] | Efficacy [9] [%]
CC(C)(C(=O)Nc1nncs1)[C@H]1c2ccccc2Oc2cc(O)ccc21 | 66 | 5500 | 45 | 696 | 0.8 | 46 | > 870 | 82 | 62
CC(C)(C(=O)Nc1nccs1)[C@@H](c1ccccc1)c1ccc(O)cc1 | 227 | > 100000 | 21 | 1060 | 1.2 | 21 | > 870 | 63 | 52
CC(C)(C(=O)Nc1nccs1)[C@H]1c2ccccc2Oc2cc(O)ccc21 | 73 | 2300 | 39 | 2340 | 0.3 | 30 | > 870 | 81 | 68
CC(C)(C(=O)Nc1nccs1)[C@@H](c1ccccc1)c1ccc(O)c(Br)c1 | 66 | > 50000 | 29 | 370 | 0.4 | 48 | > 870 | 83 | 71
CC(C)(C(=O)Nc1nccs1)[C@@H](c1ccccc1)c1ccc(O)c(F)c1 | 66 | > 50000 | 48 | 1030 | 0.7 | 61 | > 870 | 79 | 68
